Test results published in ChEMBL document CHEMBL1139266, “Sulfonamido-aryl ethers as bradykinin B1 receptor antagonists” (Bioorg Med Chem Lett, 2009).
pKi: −log10 of the molar value.

Legend:
B1 bradykinin receptor [1] = molecular target: T1, B1 bradykinin receptor (Homo sapiens, UniProt P46663); test: Displacement of [3H]desArg from human B1 in human WI 38 cells; assay type: cell-based
T1 sequence (P46663 whole entry): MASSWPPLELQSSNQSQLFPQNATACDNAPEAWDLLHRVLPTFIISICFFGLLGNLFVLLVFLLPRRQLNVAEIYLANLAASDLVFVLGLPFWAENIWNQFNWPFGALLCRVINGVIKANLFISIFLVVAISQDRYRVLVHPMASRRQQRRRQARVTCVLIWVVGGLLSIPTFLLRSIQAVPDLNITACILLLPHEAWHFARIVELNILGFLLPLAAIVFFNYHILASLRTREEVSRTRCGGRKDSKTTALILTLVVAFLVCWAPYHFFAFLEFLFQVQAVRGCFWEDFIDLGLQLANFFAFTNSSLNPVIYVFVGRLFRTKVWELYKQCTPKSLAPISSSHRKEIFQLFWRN
In short: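 WI-38 fibroblasts, 50,000/well, grown overnight and primed with IL-1b 100 units/mL for 3 h to induce B1. Binding used ~1 nM [3H]-desArg10kallidin in HEPES/HBSS pH 7.4 with phenanthroline and bacitracin, 1 h at 4 °C, 0.5% final DMSO. Nonspecific binding was defined with 3 µM desArg10kallidin. Cells washed, SDS-solubilized and scintillation counted; logistic fit gave IC50, converted to Ki, ≥3 determinations.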

B1 bradykinin receptor [2] = molecular target: T1, B1 bradykinin receptor; test: Antagonist activity at human cloned B1 receptor expressed in african green monkey COS7 cells by calcium mobilization assay; assay type: functional, cell-based, COS-7
In short: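 Cos-7 cells (DMEM, 10% FBS, 37 °C, 6% CO2) transiently electroporated with 16 µg human B1 cDNA plus 50 µg aequorin cDNA, plated 12,000 cells/well and used 2–3 days later. Compounds serially diluted from 2 mM DMSO stocks in half-log steps, six concentrations in triplicate. Coelenterazine-loaded cells received compounds in HEPES assay buffer. Read-out was aequorin calcium luminescence, with desArg10HOE140 standards for basal and partial inhibition. Ki reported.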

Structure (SMILES) | pKi (B1 bradykinin receptor [1]) | pKi (B1 bradykinin receptor [2])
CNC(=O)CN(CCOc1ccc2c(c1)CCC2)S(=O)(=O)c1ccc(Cl)cc1Cl | 5.66 | 
COCCCNC(=O)CN(CCOc1ccc2c(c1)CCC2)S(=O)(=O)c1ccc(Cl)cc1Cl | 5.92 | 
O=C(O)CCNC(=O)CN(CCOc1ccc2c(c1)OCO2)S(=O)(=O)c1ccc(Cl)cc1Cl | 5.80 | 
O=C(O)CCNC(=O)CN(CCOc1cccc(Cl)c1)S(=O)(=O)c1ccc(Cl)cc1Cl | 5.96 | 
O=C(O)CCNC(=O)CN(CCOc1ccc2c(c1)CCC2)S(=O)(=O)c1ccc(Cl)cc1Cl | 6.39 | 

Other lines, results leading:

pKi (B1 bradykinin receptor [1]) | pKi (B1 bradykinin receptor [2]) | Structure (SMILES)
7.47 | 6.57 | COc1cc(CN(CC(=O)NCc2ccccc2Cl)S(=O)(=O)c2ccc(CN3CCCCC3)cc2)ccc1OCC(C)C
7.68 | 6.73 | CC(C)COc1ccc(CN(CC(=O)NCc2ccccc2Cl)S(=O)(=O)c2ccc(CN3CCN(C)CC3)cc2)cc1Cl
4.89 |  | O=C(O)CCNC(=O)CN(CCOc1ccccc1)S(=O)(=O)c1ccc(Cl)cc1Cl
6.83 | 6.33 | COc1cc(CN(CC(=O)NCc2ccccc2Cl)S(=O)(=O)c2ccc(CN3CCOCC3)cc2)ccc1OCC(C)C
7.96 | 7.43 | COc1cc(CN(CC(=O)NCc2ccccc2Cl)S(=O)(=O)c2ccc(CN3CCN(C)CC3)cc2)ccc1OCC(C)C
6.68 |  | COc1ccccc1CCNC(=O)CN(CCOc1ccc2c(c1)OCO2)S(=O)(=O)c1ccc(Cl)cc1Cl
7.03 | 6.30 | COc1cc(CN(CC(=O)NCc2ccccc2Cl)S(=O)(=O)c2ccc(CN(C)C)cc2)ccc1OCC(C)C
6.95 |  | CC(C)COc1ccc(CN(CC(=O)NCc2ccccc2Cl)S(=O)(=O)c2ccc(CN3CCN(C)CC3)cc2)cc1
